Assay results of several laboratories.
Protocols differ between the studies behind these lines.
Mode: inhibitor
BLK: Tyrosine-protein kinase Blk (BLK, Homo sapiens, UniProt P51451)
VCP: Transitional endoplasmic reticulum ATPase (VCP, Homo sapiens, UniProt P55072)
P4HB: Protein disulfide-isomerase (P4HB, Homo sapiens, UniProt P07237)
SLCO1B3: Solute carrier organic anion transporter family member 1B3 (SLCO1B3, Homo sapiens, UniProt Q9NPD5)
HDAC4: Histone deacetylase 4 (HDAC4, Homo sapiens, UniProt P56524)

Structure (SMILES)	target	observed	technique	time	setting	IC50 [nM]
CC#CC(=O)N[C@H]1CCCN(c2c(F)cc(C(N)=O)c3[nH]c(C)c(C)c23)C1	BLK	enzyme activity	–	–	–	6.92
CONC(=O)c1c(C)n(-c2nc3c(c(NCc4ccccc4)n2)CCCN3)c2ccccc12	VCP	enzyme activity	ADP detection	–	–	1640
Clc1ccc(Nc2ccncc2)cc1Cl	G/T mismatch-specific thymine DNA glycosylase (TDG, Homo sapiens, UniProt Q13569)	enzyme activity	–	–	–	> 99000
O=C1C[C@@H](c2ccccc2)Oc2cc(O)cc(O)c21	P4HB	enzyme activity	fluorescence	–	–	> 500000
CN(Cc1cnc2nc(N)nc(N)c2n1)c1ccc(C(=O)N[C@@H](CCC(=O)O)C(=O)O)cc1	SLCO1B3	transporter uptake	radiometric	2 min	–	498
C=CC(=O)Nc1cccc(Oc2nc(Nc3ccc(N4CCN(C)CC4)cc3)nc3ccoc23)c1	BLK	enzyme activity	–	–	–	< 0.254
COc1cccc2c1C(=O)c1c(O)c3c(c(O)c1C2=O)C[C@@](O)(C(=O)CO)C[C@@H]3O[C@H]1C[C@H](N)[C@H](O)[C@H](C)O1	Solute carrier organic anion transporter family member 1B3 (SLCO1B3, Homo sapiens, UniProt Q9NPD5, M233I)	transporter uptake	radiometric	2 min	–	> 100000
CCc1oc2ccccc2c1C(=O)c1cc(Br)c(O)c(Br)c1	SLCO1B3	transporter uptake	radiometric	–	oocytes	25300
Cc1cc2c(C(N)=O)cccc2n1-c1nc(NCc2ccccc2)c2c(n1)NC(C)CC2 (stereo not shown)	VCP	enzyme activity	ADP detection	–	–	39
O=C(O[C@@H]1Cc2c(O)cc(O)cc2O[C@@H]1c1ccc(O)c(O)c1)c1cc(O)c(O)c(O)c1	P4HB	enzyme activity	fluorescence	–	–	> 500000
CC(C)n1c(/C=C/C(O)CC(O)CC(=O)O)c(-c2ccc(F)cc2)c2ccccc21 (stereo not shown)	SLCO1B3	transporter uptake	radiometric	2 min	–	109
O=c1c(O)cc([C@H]2Oc3cc(O)cc(O)c3C[C@H]2O)cc2c([C@H]3Oc4cc(O)cc(O)c4C[C@H]3O)cc(O)c(O)c12	P4HB	enzyme activity	fluorescence	–	–	> 500000
CC(=O)O[C@H]1C(=O)[C@@]2(C)[C@H]([C@H](OC(=O)c3ccccc3)[C@]3(O)C[C@H](OC(=O)[C@H](O)[C@@H](NC(=O)c4ccccc4)c4ccccc4)C(C)=C1C3(C)C)[C@]1(OC(C)=O)CO[C@@H]1C[C@@H]2O	Solute carrier organic anion transporter family member 1B3 (SLCO1B3, Homo sapiens, UniProt Q9NPD5, S112A)	transporter uptake	radiometric	2 min	–	87700
CCN(CCO)CCCC(C)Nc1ccnc2cc(Cl)ccc12 (stereo not shown)	Procathepsin L (CTSL, Homo sapiens, UniProt P07711)	enzyme activity	fluorescence	–	–	234000
COc1ccc(N(Cc2nc(-c3ccc(F)cc3)cs2)C(=O)CCCCCC(=O)NO)cc1	HDAC4	enzyme activity	–	–	–	> 10000
Cc1cc2c(C(N)=O)nccc2n1-c1nc2c(c(NCc3ccccc3)n1)CCCN2	VCP	enzyme activity	ADP detection	–	–	121
O=C(NO)c1ccc(Cn2cnc3c(Nc4ccc(Cl)cc4)ncnc32)cc1	HDAC4	enzyme activity	–	–	–	3110
Cc1cc2c(C(N)=O)cncc2n1-c1nc2c(c(NCc3ccccc3)n1)CCCN2	VCP	enzyme activity	ADP detection	–	–	82
COc1ccc(N(Cc2csc(-c3ccccc3)n2)C(=O)CCCCCC(=O)NO)cc1	HDAC4	enzyme activity	–	–	–	> 10000
